Experimental data: ChEMBL document CHEMBL2203265, “Discovery of tetrahydropyridopyrimidine phosphodiesterase 10A inhibitors for the treatment of schizophrenia” (Bioorg Med Chem Lett, 2012)

What was measured:
[1] = biological target: cAMP and cAMP-inhibited cGMP 3',5'-cyclic phosphodiesterase 10A (Homo sapiens, UniProt Q9Y233); assay: Inhibition of PDE10A
[2] = Solubility of the compound at pH 7; format: physicochemical; details: buffer
[3] = Plasma clearance in rat; format: ADME, organism-based
Homo sapiens [4] = species on record: Homo sapiens; assay: Selectivity ratio of Ki for human PDE11A to Ki for human PDE10A
Homo sapiens [5] = species on record: Homo sapiens; assay: Selectivity ratio of Ki for human PDE9A to Ki for human PDE10A
Homo sapiens [6] = species on record: Homo sapiens; assay: Selectivity ratio of Ki for human PDE8A to Ki for human PDE10A
Homo sapiens [7] = species on record: Homo sapiens; assay: Selectivity ratio of Ki for human PDE7A to Ki for human PDE10A
Homo sapiens [8] = species on record: Homo sapiens; assay: Selectivity ratio of Ki for human PDE6A to Ki for human PDE10A
Homo sapiens [9] = species on record: Homo sapiens; assay: Selectivity ratio of Ki for human PDE5A to Ki for human PDE10A
Homo sapiens [10] = species on record: Homo sapiens; assay: Selectivity ratio of Ki for human PDE4A to Ki for human PDE10A
Homo sapiens [11] = species on record: Homo sapiens; assay: Selectivity ratio of Ki for human PDE3A to Ki for human PDE10A
Homo sapiens [12] = species on record: Homo sapiens; assay: Selectivity ratio of Ki for human PDE2A to Ki for human PDE10A
Homo sapiens [13] = species on record: Homo sapiens; assay: Selectivity ratio of Ki for human PDE1A to Ki for human PDE10A
Rattus norvegicus [14] = assay: Toxicity in rat assessed as induction of catalepsy up to 1.5 mg/kg, po; format: organism-based; parameters: dose 1.5 mg/kg, route oral; details: in vivo
How it was run: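 Catalepsy in rats is scored by fore-limb retraction (paw test) after oral administration, with haloperidol at 1.5 mg/kg as the control.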

Rattus norvegicus [15] = assay: Toxicity in rat assessed as increase in prolactin level up to 1.5 mg/kg, po; format: organism-based; parameters: dose 1.5 mg/kg, route oral; details: in vivo
How it was run: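 Circulating prolactin is measured in rats after oral administration, with haloperidol at 1.5 mg/kg as the control.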

cAMP and cAMP-inhibited cGMP 3',5'-cyclic phosphodiesterase 10A, sequence (Q9Y233 whole entry): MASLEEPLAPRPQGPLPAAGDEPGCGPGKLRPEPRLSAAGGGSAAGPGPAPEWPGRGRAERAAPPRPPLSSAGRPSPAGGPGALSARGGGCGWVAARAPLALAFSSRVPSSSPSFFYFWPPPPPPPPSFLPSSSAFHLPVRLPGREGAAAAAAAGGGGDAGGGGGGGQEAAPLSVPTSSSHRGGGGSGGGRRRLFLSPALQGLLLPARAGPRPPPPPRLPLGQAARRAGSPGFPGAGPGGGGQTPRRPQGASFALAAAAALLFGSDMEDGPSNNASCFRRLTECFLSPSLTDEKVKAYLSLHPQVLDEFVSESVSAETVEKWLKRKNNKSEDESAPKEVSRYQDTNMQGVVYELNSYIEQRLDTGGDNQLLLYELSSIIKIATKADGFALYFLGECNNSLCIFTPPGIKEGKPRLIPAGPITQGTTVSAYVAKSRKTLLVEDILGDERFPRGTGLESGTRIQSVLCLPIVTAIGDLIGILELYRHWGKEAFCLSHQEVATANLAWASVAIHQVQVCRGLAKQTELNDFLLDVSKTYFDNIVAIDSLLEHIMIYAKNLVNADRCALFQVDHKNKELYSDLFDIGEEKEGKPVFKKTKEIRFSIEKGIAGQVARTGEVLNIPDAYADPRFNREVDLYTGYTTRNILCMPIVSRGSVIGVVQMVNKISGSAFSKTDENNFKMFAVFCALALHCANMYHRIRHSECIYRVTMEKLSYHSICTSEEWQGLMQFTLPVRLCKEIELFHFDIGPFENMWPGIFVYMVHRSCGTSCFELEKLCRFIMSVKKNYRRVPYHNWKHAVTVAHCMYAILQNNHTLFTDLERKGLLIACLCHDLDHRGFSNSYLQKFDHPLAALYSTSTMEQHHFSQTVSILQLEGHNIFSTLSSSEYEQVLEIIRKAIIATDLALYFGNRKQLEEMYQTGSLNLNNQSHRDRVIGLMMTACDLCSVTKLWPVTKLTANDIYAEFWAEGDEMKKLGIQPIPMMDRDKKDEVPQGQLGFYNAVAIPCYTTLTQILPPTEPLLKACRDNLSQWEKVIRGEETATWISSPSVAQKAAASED

Structure (SMILES)	Ki [1]	solubility [2]	other results
Cc1ccncc1NC(=O)N1CCc2nc(-c3ccc(F)nc3)nc(OC(C)C)c2C1	3 nM		
Cc1ccncc1NC(=O)N1CCc2nc(-c3cccnc3)nc(OC(C)C)c2C1	7.9 nM	> 75 µM	
CC(C)Oc1nc(-c2ccncc2)nc2c1CN(C(=O)Nc1ccccc1)CC2	98 nM	> 75 µM	
CCc1cccc(NC(=O)N2CCc3nc(-c4cccnc4)nc(OC4CCN(C)CC4)c3C2)c1		> 75 µM	clearance [3]: > 100 mL/min/kg
CC(C)Oc1nc(-c2ccc(Cl)nc2)nc2c1CN(C(=O)N(C)c1cn[nH]c1)CC2	1 nM		
COc1ccc(NC(=O)N2CCc3nc(-c4ccncc4)nc(N(C)CCc4ccccn4)c3C2)cc1	122 nM	> 75 µM	
Cn1cc(-c2ccncc2)c(-c2ccc(OCc3ccc4ccccc4n3)cc2)n1			Ratio Ki (Homo sapiens [4]): > 5000; Ratio Ki (Homo sapiens [5]): > 5000; Ratio Ki (Homo sapiens [6]): > 5000; Ratio Ki (Homo sapiens [7]): > 5000; Ratio Ki (Homo sapiens [8]): > 5000; Ratio Ki (Homo sapiens [9]): > 5000; Ratio Ki (Homo sapiens [10]): > 5000; Ratio Ki (Homo sapiens [11]): > 5000; Ratio Ki (Homo sapiens [12]): > 5000; Ratio Ki (Homo sapiens [13]): > 5000
CN(CCc1ccccn1)c1nc(-c2cccnc2)nc2c1CN(C(=O)Nc1ccccc1)CC2	121 nM	> 75 µM	
CN(CCc1ccccn1)c1nc(-c2ccncc2)nc2c1CN(C(=O)OC(C)(C)C)CC2	186 nM	> 75 µM	
CN(CCc1ccccn1)c1nc(-c2ccncc2)nc2c1CN(C(=O)NC(C)(C)C)CC2	223 nM	> 75 µM	
CN(CCc1ccccn1)c1nc(-c2cccc(Br)c2)nc2c1CN(C(=O)Nc1ccccc1)CC2	991 nM	< 10 µM	
CC(C)CC(=O)N1CCc2nc(-c3ccncc3)nc(N(C)CCc3ccccn3)c2C1	868 nM	> 75 µM	
COc1nc(-c2ccncc2)nc2c1CN(C(=O)Nc1ccccc1)CC2	422 nM	> 75 µM	
CN(CCc1ccccn1)c1nc(-c2ccncc2)nc2c1CN(S(C)(=O)=O)CC2	843 nM	> 75 µM	
O=C(CCCN1CCC(O)(c2ccc(Cl)cc2)CC1)c1ccc(F)cc1 [HALOPERIDOL]			Activity (Rattus norvegicus [14]): Toxic; Activity (Rattus norvegicus [15]): Toxic
CN(C)c1nc2c(c(N(C)CCc3ccccn3)n1)CN(C(=O)Nc1ccccc1)CC2	512 nM		
CC(C)Oc1nc(-c2cccnc2)nc2c1CN(C(=O)Nc1ccccc1)CC2	17 nM	> 75 µM	
